From ChEMBL document CHEMBL4219224, “Structure based drug design and in vitro metabolism study: Discovery of N-(4-methylthiophenyl)-N,2-dimethyl-cyclopenta[d]pyrimidine as a potent microtubule targeting agent” (Bioorg Med Chem, 2018)

Key:
[1] = tested on: MDA-MB-435 (human); assay: Antiproliferative activity against human MDA-MB-435 cells by SRB assay
[2] = Induction of microtubule depolymerization in rat A10 cells by indirect immunofluorescence method; format: cell-based
How it was run: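 A-10 cells, which arrest in interphase, used to score loss of interphase microtubules. EC50 values calculated per an earlier method, minimum of three independent experiments.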

[3] = tested on: HeLa; assay: Antiproliferative activity against human HeLa cells by SRB assay; format: functional, cell-based
[4] = tested on: HeLa; assay: Resistance index, ratio of IC50 for human HeLa cells expressing wild type beta3 tubulin to IC50 for human HeLa cells; format: functional
How it was run: (§1)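 Antiproliferative IC50 by SRB assay (cellular protein) in each isogenic pair: SK-OV-3 parental versus Pgp-expressing, and parental HeLa versus wild-type βIII-tubulin-expressing HeLa. Rr is the IC50 ratio of the modified line to the parental line. At least three independent experiments, each in triplicate, mean ± SD.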

[5] = Resistance index, ratio of IC50 for human SKOV3-MDR1-M6/6 cells to IC50 for human SKOV3 cells; format: functional
How it was run: as §1

[6] = Antiproliferative activity against human SKOV3-MDR1-M6/6 cells by SRB assay; format: functional
[7] = tested on: SK-OV-3; assay: Antiproliferative activity against human SKOV3 cells by SRB assay; format: functional, cell-based
[8] = tested on: HeLa; assay: Antiproliferative activity against human HeLa cells expressing wild type beta3 tubulin by SRB assay; format: functional, cell-based
[9] = Inhibition of bovine brain tubulin polymerization assessed as reduction in tubulin assembly pretreated for 15 mins followed by GTP addition by spectrophotometric method; set-up: species or system Bos taurus
How it was run: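 Placed on ice, then 0.4 mM GTP (final) added. Turbidity read at 350 nm after a jump from 0 °C to 30 °C.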

[10] = species: Bos taurus; assay: Inhibition of [3H]colchicine binding to bovine brain tubulin at 5 uM measured after 10 mins by scintillation counting method relative to control
How it was run: (§2)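 Reactions of 0.1 mL held 1.0 μM bovine brain tubulin, 5.0 μM [3H]colchicine, inhibitor at 1.0 or 5.0 μM, colchicine-binding stabilizing components and 5% DMSO, assembled on ice with tubulin added last. Incubated 10 min at 37 °C, stopped with ice water, filtered through DEAE-cellulose filters. Bound radiolabel counted by scintillation.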

[11] = species: Bos taurus; assay: Inhibition of [3H]colchicine binding to bovine brain tubulin at 1 uM measured after 10 mins by scintillation counting method relative to control
How it was run: as §2

[12] = Retention time of the compound in human liver microsomes at 20 uM by LC-MS/MS analysis; format: ADME, microsome
How it was run: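 Human liver microsomes (both genders; 1.0 mg/mL) in 100 mM PBS pH 7.4 with 3 mM MgCl2 and 10 mM NADPH, preincubated at 37 °C. Reaction started with compound at 20 μM final (from DMSO stock); propranolol 5 μM as control. Aliquots at 0 and 60 min quenched in ice-cold ACN. Analysed by LC/MS/MS on a C18 column, 5–75% B gradient over 30 min, ESI.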

IC50 [1] | EC50 [2] | IC50 [3] | IC50 [7] | IC50 [8] | IC50 [9] | inhibition [10] | inhibition [11] | Retention_time [12] | Compound | Ratio IC50 [4] | Ratio IC50 [5] | IC50 [6]
20 nM | 45 nM | 31 nM | 36.3 nM |  |  |  |  |  | CNc1ccc(N(C)c2nc(C)nc3c2CCC3)cc1 | 0.6 | 1.4 | 49.7 nM
 | > 10000 nM |  |  |  |  |  |  |  | COc1ccc([C@@H](C)N(C)c2nc(C)nc3c2CCC3)cc1 |  |  | 
7.9 nM | 31 nM | 6.8 nM | 12.6 nM | 10 nM | 1100 nM | 93% | 79% | 7.9 min | Cc1nc2c(c(N(C)c3ccc([S+](C)[O-])cc3)n1)CCC2 (configuration not stated) | 1.5 | 1.6 | 19.9 nM
8.2 nM | 40 nM | 11.3 nM | 13 nM | 9.8 nM | 1200 nM | 85% | 65% |  | Cc1nc2c(c(N(C)c3ccc(N(C)C)cc3)n1)CCC2 | 0.9 | 1.7 | 22.6 nM
 | > 10000 nM |  |  |  |  |  |  |  | COc1ccc([C@H](C)N(C)c2nc(C)nc3c2CCC3)cc1 |  |  | 

More lines, now with the values behind:

Compound | IC50 [1] | EC50 [2] | IC50 [3] | IC50 [7] | IC50 [8] | IC50 [9] | inhibition [10] | inhibition [11] | Retention_time [12] | Ratio IC50 [4] | Ratio IC50 [5] | IC50 [6]
COc1ccc(CN(C)c2nc(C)nc3c2CCC3)cc1 | 450 nM | > 10000 nM |  |  |  |  |  |  |  |  |  | 
COc1ccc(N(C)c2nc(C)nc3c2CCC3)cc1C | 18.4 nM | 56 nM | 22.8 nM | 23.9 nM | 20.6 nM | 1100 nM | 83% | 59% |  | 0.9 | 2 | 47.5 nM
Cc1nc2c(c(N(C)c3ccc(S(C)(=O)=O)cc3)n1)CCC2 |  | > 10000 nM |  |  |  |  |  |  | 9.6 min |  |  | 
Cc1nc2c(c(N(C)c3ccc(N)cc3)n1)CCC2 | 1220 nM | 5120 nM |  |  |  |  |  |  |  |  |  | 
COc1ccc(/C=C\c2cc(OC)c(OC)c(OC)c2)cc1O [COMBRETASTATIN A4] | 3.4 nM | 13 nM |  |  |  |  |  |  |  |  |  | 6.6 nM
Cc1nc2c(c(N(C)c3ccc4c(c3)CCO4)n1)CCC2 | 12.1 nM | 70 nM | 16 nM | 18.7 nM | 15.1 nM | 1200 nM | 85% | 64% |  | 0.9 | 1.6 | 29.8 nM
Cc1nc2c(c(N(C)c3ccc(O)cc3)n1)CCC2 | 405 nM | 5560 nM |  |  |  |  |  |  |  |  |  | 
COc1ccc(N(C)c2nc(C)nc3c2CCC3)cc1 |  | 26 nM | 12 nM |  | 9.6 nM | 1600 nM | 92% | 70% |  |  |  | 16.4 nM
